# Published values collected from several papers.
# Lines come from different studies, so protocols differ.
Structure (SMILES),test,system,setting,endpoint,value
Cn1cnc(-c2nc3ccccn3c2Nc2ccc(F)cc2)c1,metabolic stability,"rat, hepatocytes",,hepatocyte CLint,14 µL/min/10⁶ cells
Cc1ccc(C(=O)N(CCCN)[C@@H](c2oc3cc(Cl)ccc3c(=O)c2Cc2ccccc2)C(C)C)cc1,,"human, plasma","intravenous, 5 mg/m², single dose, patients, infusion",clearance,20.5 mL/min
COc1ccn2c(Nc3ccccc3F)c(-c3ccncn3)nc2c1,metabolic stability,"rat, hepatocytes",,hepatocyte CLint,170 µL/min/10⁶ cells
CCNCCCNC/C=C\CNCCCNCC,,"human, plasma","intravenous, 200 mg, patients, infusion",clearance,3140 mL/min
N#CC1CCCN(c2nc(-c3ccccn3)nc3ccccc23)C1 (stereo not shown),metabolic stability,"human, liver microsomes",,microsomal CLint,48 µL/min/mg
CCOC(=O)C1=C(C)N/C(=C/c2ccn(-c3ccc(C(F)(F)F)cc3)c2)C1=O,HPLC,,pH 7.4,chromatographic logD,3.4
c1ccc(-c2nc(N3CCN(c4ccccn4)CC3)c3ccccc3n2)nc1,metabolic stability,"human, liver microsomes",,microsomal CLint,79 µL/min/mg
COc1cc(C(=O)NC2CCN(C)CC2)c(F)cc1Nc1ncc(C(F)(F)F)c(Oc2cccc3c2C(=O)N(C)C3)n1,,"human, plasma","oral, 100 mg, multiple doses, once daily, patients",CL/F,174 mL/min
COc1cc(OC)cc(-c2c(-c3ccccn3)nc3n2CCC3)c1,metabolic stability,"rat, hepatocytes",,hepatocyte CLint,> 300 µL/min/10⁶ cells
OC[C@H]1O[C@@H](c2ccc(Cl)c(Cc3ccc(O[C@H]4CCOC4)cc3)c2)[C@H](O)[C@@H](O)[C@@H]1O,,"human, urine","oral, 25 mg, single dose",renal clearance,21.1 mL/min
COc1cccnc1-c1nc2ccccn2c1N(C)c1ccc(F)cc1,metabolic stability,"rat, hepatocytes",,hepatocyte CLint,> 300 µL/min/10⁶ cells
c1ccc(-c2nc(NCCn3ccnc3)c3ccccc3n2)nc1,metabolic stability,"human, liver microsomes",,microsomal CLint,36 µL/min/mg
Clc1cccc(-c2c(-c3ccccn3)nc3n2CCC3)c1,metabolic stability,"rat, hepatocytes",,hepatocyte CLint,51 µL/min/10⁶ cells
Cc1c(C(=O)NN2CCCC(O)C2)nc(-c2ccc(Cl)cc2Cl)n1-c1ccc(OS(=O)(=O)CCC(F)(F)F)cc1 (stereo not shown),shake flask,aqueous buffer,pH 7.4,logD,3.8
Fc1ccc(Nc2c(-c3ncccc3F)nc3ccccn23)cc1,metabolic stability,"rat, hepatocytes",,hepatocyte CLint,100 µL/min/10⁶ cells
c1cnc2ccc(Nc3nc(NC4CC4)c4nc[nH]c4n3)cc2c1,,"human, plasma","oral, 800 mg/m², patients",CL/F,1280 mL/min
C[C@@H](C(=O)NC1Cc2ccccc2C1)c1ccccc1,metabolic stability,"rat, liver microsomes",1 µM,microsomal CLint,> 200 µL/min/mg
NC(=O)C1CCN(c2nc(-c3ccccn3)nc3ccccc23)C1 (stereo not shown),metabolic stability,"human, liver microsomes",,microsomal CLint,37 µL/min/mg
C[C@@H](C(=O)N1Cc2c(-c3ccc(C(=O)N4CCCc5ccccc54)cc3)cnn2C[C@@H]1C)c1ccccc1,HPLC,,pH 7.4,chromatographic logD,4.8
COc1cccc(-c2nc3ccccn3c2Nc2ccc(F)cc2)n1,metabolic stability,"rat, hepatocytes",,hepatocyte CLint,> 300 µL/min/10⁶ cells
c1ccc(-c2nc(N3CCc4ncccc4C3)c3ccccc3n2)nc1,metabolic stability,"human, liver microsomes",,microsomal CLint,71 µL/min/mg
CC1=C(C(=O)OCc2ccccc2)C(=O)/C(=C\c2cc(C)n(-c3ccccc3C(F)(F)F)c2C)N1,HPLC,,pH 7.4,chromatographic logD,4
c1ccc(-c2nc(NCc3ccco3)c3ccccc3n2)nc1,metabolic stability,"human, liver microsomes",,microsomal CLint,71 µL/min/mg
O=C1C2N=CN3C(NCc4c(F)ccc5c4CCO5)=NC=C(c4cnc(C(F)(F)F)cc4CN1CC(F)F)C23 (stereo not shown),metabolic stability,"rat, liver microsomes","100 µM, 30 min",scaled CLint,20 mL/min/kg
c1ccc(C2CCN(c3nc(-c4ccn[nH]4)nc4ccccc34)C2)nc1 (stereo not shown),metabolic stability,"human, liver microsomes",,microsomal CLint,46 µL/min/mg
CC(C)CCN(c1ccc(F)cc1)c1c(-c2ccccn2)nc2ccccn12,metabolic stability,"rat, hepatocytes",,hepatocyte CLint,> 300 µL/min/10⁶ cells
Cn1nccc1-c1nc(N2CCC(c3ccccn3)C2)c2ccccc2n1 (stereo not shown),metabolic stability,"human, liver microsomes",,microsomal CLint,59 µL/min/mg
CS(=O)(=O)CCC#N,,"human, plasma","oral, 100 mg, single dose, fasted",CL/F,0.3 mL/min/kg
